UPR CHOP act = activators of apoptotic arm of unfolded protein response (CHOP); CHO-CHOP luciferase reporter, UPR activation, luminescence; percent of tunicamycin response over DMSO baseline; activation, % at 10 µM; hit rate 0.34% among 330,000;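 active means at 10 µM dose, activation of 40% or more, normalized to positive control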;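 further: 100% = tunicamycin at 10 µg/mL and 0% = DMSO alone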
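Test system: CHO CHOP reporter cells. Input: 500 CHO-CHOP cells per well. Medium: F12 with 10% FBS. Technique: luciferase luminescence. Measure: percent activation relative to tunicamycin control. Dosing: 10 µM compound, 0.5% DMSO. Timing: 16-18 h cell attachment, then 6 h compound exposure, 37 °C.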
UBC13 polyUb = inhibitors of human UBC13 polyubiquitin chain formation; P61088; TR-FRET; inhibition, % at 20 µM; hit rate 0.47% among 330,000; AID 485273; in the data active means inhibition above about 45%, passing the limit was not always enough
Mdm2-MdmX inh = disrupts the human Mdm2-MdmX interaction | AID 485346 | hit rate 3% among 330,000 | inhibition, % at 8 µM | O15151+Q00987 | SaOS-2 split-luciferase Mdm2/MdmX complementation, luminescence;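 active means inhibition of at least 50% at 8 µM in the primary screen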
Apaf1 inhib = human Apaf-1 inhibition; reconstituted apoptosome caspase-3 activity, DEVD-Rh110 fluorescence; O14727; hit rate 0.71% among 330,000; inhibition, % at 20 µM; active means inhibition of at least 40% at 20 µM;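 further: plate controls were DMSO wells for no effect and DEVD-CHO caspase inhibitor wells for full effect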
Target sequence (O14727 whole entry, looked up): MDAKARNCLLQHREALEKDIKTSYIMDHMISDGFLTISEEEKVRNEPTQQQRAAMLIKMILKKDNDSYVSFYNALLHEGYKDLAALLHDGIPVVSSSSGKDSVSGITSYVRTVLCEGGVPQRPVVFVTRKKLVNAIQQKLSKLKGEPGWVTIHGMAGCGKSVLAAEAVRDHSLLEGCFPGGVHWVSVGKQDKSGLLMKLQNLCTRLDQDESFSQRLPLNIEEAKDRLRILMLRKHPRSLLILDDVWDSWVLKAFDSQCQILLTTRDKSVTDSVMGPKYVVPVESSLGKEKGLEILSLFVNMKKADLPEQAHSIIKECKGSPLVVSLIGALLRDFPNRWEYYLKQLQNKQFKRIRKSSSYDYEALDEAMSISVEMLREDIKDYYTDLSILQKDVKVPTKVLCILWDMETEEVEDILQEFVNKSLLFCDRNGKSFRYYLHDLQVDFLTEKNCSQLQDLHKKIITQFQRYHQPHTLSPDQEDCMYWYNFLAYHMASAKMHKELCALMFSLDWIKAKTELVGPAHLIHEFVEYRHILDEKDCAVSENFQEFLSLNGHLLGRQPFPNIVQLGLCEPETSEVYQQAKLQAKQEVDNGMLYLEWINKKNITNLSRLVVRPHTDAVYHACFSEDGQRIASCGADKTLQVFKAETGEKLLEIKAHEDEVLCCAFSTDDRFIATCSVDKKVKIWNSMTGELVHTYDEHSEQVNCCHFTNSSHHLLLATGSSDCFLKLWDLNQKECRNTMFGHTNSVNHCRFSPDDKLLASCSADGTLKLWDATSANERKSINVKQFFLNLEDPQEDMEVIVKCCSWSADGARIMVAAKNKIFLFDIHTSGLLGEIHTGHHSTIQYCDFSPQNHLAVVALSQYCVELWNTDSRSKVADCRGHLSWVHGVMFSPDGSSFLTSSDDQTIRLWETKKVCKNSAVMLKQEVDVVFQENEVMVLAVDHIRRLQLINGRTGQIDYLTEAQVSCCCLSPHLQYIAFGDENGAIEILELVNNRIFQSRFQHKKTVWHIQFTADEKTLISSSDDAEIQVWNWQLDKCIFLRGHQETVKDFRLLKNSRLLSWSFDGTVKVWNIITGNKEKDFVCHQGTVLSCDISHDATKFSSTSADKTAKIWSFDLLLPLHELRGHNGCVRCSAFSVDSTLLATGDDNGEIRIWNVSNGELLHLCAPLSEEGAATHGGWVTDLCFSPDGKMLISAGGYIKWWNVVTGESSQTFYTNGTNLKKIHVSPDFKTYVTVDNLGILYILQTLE
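System: reconstituted apoptosome with Apaf-1, cytochrome c, caspase-9, procaspase-3, dATP; Signal: Rh110 fluorescence intensity; Schedule: 30 min compound preincubation, 50 min activation, room temperature; Reagent: cytochrome c trigger plus (Z-DEVD)2-Rh110 caspase-3 substrate.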
UPR XBP1 act = activators of adaptive arm of unfolded protein response (XBP1); AID 463104; activation, % at 20 µM; CHO-XBP1 luciferase reporter, IRE1-XBP1 UPR activation, luminescence; percent of tunicamycin response, DMSO as zero; hit rate 0.33% among 330,000;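 active means versus positive control, 20 µM dose yields 30% or more activation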;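 further: 100% = tunicamycin at 10 µg/mL and 0% = DMSO only wells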
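Test system: CHO-XBP1 luciferase reporter cells | Buffer or medium: Serum-containing F12 medium, 10% FBS | Schedule: 6 h compound exposure at 37 °C, 5% CO2 | Detection: Steady-Glo luciferase glow luminescence, 10 min after reagent addition | Read-out basis: Activation, % of tunicamycin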
Mdm2-MdmX conf = confirmation of human Mdm2/MdmX interaction inhibitors; shares compounds with Mdm2-MdmX inh; Mdm2-MdmX binding, luminescent assay; inhibition, % at 8 µM; hit rate 55% among 10,000; in the data active means inhibition above about 40%
FLuc counter = counter-screen for Mdm2/MdmX inhibitors: full-length luciferase; inhibition, % at 8 µM; shares compounds with Mdm2-MdmX inh; SaOS-2 full-length luciferase counterscreen, luminescence; hit rate 77% among 6,200;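 active means mean inhibition at 8 µM reaching about 37%, which flags the compound as non-specific, limit read from the data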;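 further: p53-null SaOS-2 cells with luciferase driven by a doxycycline-inducible promoter; compound on cells about two nights before reading with doxycycline added after day one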
* = called active by the depositor. Rows were chosen to be rich in hits. Some 4.1% of all compounds tested hit in one or more screens of this group.

For COc1cc(CNCCc2ccccc2)cc(Br)c1OCC(=O)Nc1ccccc1C the results were UPR CHOP act -2, UBC13 polyUb 42, Mdm2-MdmX inh 74*, Apaf1 inhib 12, UPR XBP1 act 3, Mdm2-MdmX conf 38 and FLuc counter 72*.
For O=C1Nc2cc(C(=O)NCCCN3CCCC3)ccc2S/C1=C/c1ccccc1F the results were UPR CHOP act 3, UBC13 polyUb 36, Mdm2-MdmX inh 58*, Apaf1 inhib 18, UPR XBP1 act -1 and Mdm2-MdmX conf 14.
`C=CCn1c(SCc2c(C)noc2C)nc2ccccc2c1=O` gave UPR CHOP act -1, UBC13 polyUb 27, Mdm2-MdmX inh 58*, Apaf1 inhib -17, UPR XBP1 act 4, Mdm2-MdmX conf 60* and FLuc counter 66*.
CCN(CC)c1ccc(C=Nc2ccc(C)cc2C)c(O)c1 was read as UPR CHOP act 7, UBC13 polyUb 18, Mdm2-MdmX inh 8, Apaf1 inhib 5 and UPR XBP1 act 0.
For O=C(Cc1sc(-c2ccccc2Cl)nc1-c1ccccc1)Nc1ccccc1 the results were UPR CHOP act 10, UBC13 polyUb 0, Mdm2-MdmX inh 72*, Apaf1 inhib 1, UPR XBP1 act 28 and Mdm2-MdmX conf 25.
COC(=O)c1cnn(-c2ccccc2)c1/C=N/NC(=S)Nc1ccc(Cl)cc1 was read as UPR CHOP act 6, UBC13 polyUb -6, Mdm2-MdmX inh 52*, Apaf1 inhib 9, UPR XBP1 act 16, Mdm2-MdmX conf 54* and FLuc counter 54*.
O=C(Nc1ccc(N2CCN(Cc3ccccc3F)CC2)cc1)c1ccc([N+](=O)[O-])o1 was read as UPR CHOP act 90*, UBC13 polyUb -20, Mdm2-MdmX inh 81*, Apaf1 inhib 18, UPR XBP1 act 2, Mdm2-MdmX conf 69* and FLuc counter 16.
CC(=O)/C=C\c1ccccc1OC(=O)c1cc2ccccc2oc1=O was read as UPR CHOP act 2, UBC13 polyUb 9, Mdm2-MdmX inh 4, Apaf1 inhib -11 and UPR XBP1 act -4.
`Cc1ccc(CNC(=O)COc2ccc(C(=O)c3ccc(F)cc3)cc2)cc1` gave UPR CHOP act 1, UBC13 polyUb 9, Mdm2-MdmX inh 51*, Apaf1 inhib 11, UPR XBP1 act 1, Mdm2-MdmX conf 54* and FLuc counter 64*.
Screening COc1ccc(NC(=O)c2ccsc2NC(C)=O)cc1 returned UPR CHOP act 0, UBC13 polyUb -1, Mdm2-MdmX inh -23, Apaf1 inhib 3 and UPR XBP1 act 0.
For Cc1ccc(Cl)cc1N1CCN(C(=O)c2noc(C(C)C)c2[N+](=O)[O-])CC1 the results were UPR CHOP act 2, UBC13 polyUb -3, Mdm2-MdmX inh 68*, Apaf1 inhib 13, UPR XBP1 act -5, Mdm2-MdmX conf 64* and FLuc counter 37*.
CCN(CC)C(=O)c1[nH]cnc1C(=O)NC1CCN(C(=O)OC(C)(C)C)CC1 was read as UPR CHOP act -1, UBC13 polyUb -8, Mdm2-MdmX inh 1, Apaf1 inhib 14 and UPR XBP1 act 1.
For Nc1nnnn1/N=C/c1cc(Cl)cc(Cl)c1OCc1ccc(Cl)cc1Cl the results were UPR CHOP act 1, UBC13 polyUb -12, Mdm2-MdmX inh 81*, Apaf1 inhib 4, UPR XBP1 act -1 and Mdm2-MdmX conf 11.
Cc1cccc(-n2ncc3c(N(CCO)CCO)ncnc32)c1 was read as UPR CHOP act 0, UBC13 polyUb 7, Mdm2-MdmX inh -20, Apaf1 inhib 6 and UPR XBP1 act 0.
COc1ccccc1N=c1oc2cc(O)ccc2cc1C(N)=O was read as UPR CHOP act 1, UBC13 polyUb 0, Mdm2-MdmX inh 24, Apaf1 inhib 4 and UPR XBP1 act 3.
For COC(=O)c1cc2cc(Cl)ccc2nc1SC the results were UPR CHOP act -1, UBC13 polyUb 8, Mdm2-MdmX inh 19, Apaf1 inhib 3 and UPR XBP1 act 0.
CCOC(=O)CN1CC23C=CC(O2)C(C(=O)Nc2ccc(C(C)=O)cc2)C3C1=O (configuration not stated) was read as UPR CHOP act 1, UBC13 polyUb 0, Mdm2-MdmX inh 8, Apaf1 inhib -13 and UPR XBP1 act -1.
Screening COc1ccc(C)cc1Nc1n[n+](-c2ccccc2)c(-c2c(Cl)cccc2Cl)s1 returned UPR CHOP act 11, UBC13 polyUb 26, Mdm2-MdmX inh 95*, Apaf1 inhib 34, UPR XBP1 act 5, Mdm2-MdmX conf 89* and FLuc counter 55*.
Screening CC(=O)n1cc(N(C(=O)CCl)c2ccc([N+](=O)[O-])cc2)c2ccccc21 returned UPR CHOP act -8, UBC13 polyUb -3, Mdm2-MdmX inh 98*, Apaf1 inhib -14, UPR XBP1 act -9, Mdm2-MdmX conf 80* and FLuc counter 42*.
O=C(CCl)c1ccc2c(c1)CCN2C(=O)C1CCCCC1 was read as UPR CHOP act -7, UBC13 polyUb 13, Mdm2-MdmX inh 97*, Apaf1 inhib -15, UPR XBP1 act -8, Mdm2-MdmX conf 53* and FLuc counter 79*.
Screening COc1ccc(/C=N/NC(=O)c2cccnc2)cc1COc1ccc([N+](=O)[O-])cc1 returned UPR CHOP act -1, UBC13 polyUb -1, Mdm2-MdmX inh 51*, Apaf1 inhib 3, UPR XBP1 act 0, Mdm2-MdmX conf 37 and FLuc counter 81*.
Screening Cc1nc2cc(-c3ccccc3)sc2c(=O)n1N returned UPR CHOP act -9, UBC13 polyUb -14, Mdm2-MdmX inh 62*, Apaf1 inhib 10, UPR XBP1 act -11, Mdm2-MdmX conf 56* and FLuc counter 30.
`O=C1CN(C(=O)COC(=O)CCc2ccccc2O)c2ccccc2N1` gave UPR CHOP act -1, UBC13 polyUb 7, Mdm2-MdmX inh -10, Apaf1 inhib -3 and UPR XBP1 act -3.
For COC(=O)c1ccc(Oc2nc(Nc3ccc(C)c(C)c3)nc(N(C)C)n2)cc1 the results were UPR CHOP act -3, UBC13 polyUb 7, Mdm2-MdmX inh 35, Apaf1 inhib 13 and UPR XBP1 act 7.
For COc1ccc(S(=O)(=O)N2CCOCC2)cc1NC(=O)COc1ccc(C)cc1 the results were UPR CHOP act 0, UBC13 polyUb 2, Mdm2-MdmX inh 24, Apaf1 inhib 0 and UPR XBP1 act -4.
Screening O=C(Cn1cnc2c(nnn2Cc2ccc(F)cc2)c1=O)Nc1ccc2c(c1)OCCO2 returned UPR CHOP act 1, UBC13 polyUb 8, Mdm2-MdmX inh 71*, Apaf1 inhib -13, UPR XBP1 act -3 and Mdm2-MdmX conf 21.

From PubChem
